Screens: PubChem BioAssay, Broad Institute
In the library only some 5.8% were active in any assay of this set; here they are far more common.
KDM4C inh: inhibitors of GASC-1 (KDM4C) histone demethylase, primary screen, biochemical, single concentration HTS. GST-KDM4C 2-372, H3K9me3 peptide, LANCE TR-FRET. inhibition, % at 12.5 µM. 96,000 tested, 0.15% active. AID 720574, 2013;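 active = mean replicate inhibition above about 25%, with at least 55% of replicates also reaching it, limit read from the data, passing the limit was not always enough; inconclusive = only one of those two conditions met; inactive = neither condition met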
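System: N-terminal GST-fused human GASC-1 (KDM4C) fragment, residues 2-372; amount: enzyme final amount 10 nM; incubation: reaction 30 min RT, detection step 1 h RT; medium: HEPES buffer, pH 7.5, plus ascorbate; technique: LANCE TR-FRET, Eu antibody, ULight-streptavidin, EDTA, ex 340 nm, em 618/671 nm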
Pf Dd2 growth: P. falciparum Dd2 growth inhibitors, primary screen, SYBR Green fluorescence, single dose replicates. 72 h; active compounds read low. activity change, % at 10 µM. 94,000 tested, 2.3% active. AID 1159554, 2015; in the data active = activity change below about -80%; inconclusive = no clear call, values can overlap the other calls
IDH1 R132H inh: inhibitors of IDH1 R132H reductase, primary screen, biochemical, plate reader, single point; inhibition, % at 10 µM; diaphorase/resazurin fluorescence, 60 min; Isocitrate dehydrogenase [NADP] cytoplasmic (Homo sapiens), O75874; 70,000 tested, 0.18% active; AID 624101, 2012; in the data active = inhibition above about 34%; inconclusive = no clear call, values can overlap the other calls; inactive = below about 11%;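 also: 0% = DMSO and 100% = no enzyme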
Target sequence (O75874 whole entry R132H): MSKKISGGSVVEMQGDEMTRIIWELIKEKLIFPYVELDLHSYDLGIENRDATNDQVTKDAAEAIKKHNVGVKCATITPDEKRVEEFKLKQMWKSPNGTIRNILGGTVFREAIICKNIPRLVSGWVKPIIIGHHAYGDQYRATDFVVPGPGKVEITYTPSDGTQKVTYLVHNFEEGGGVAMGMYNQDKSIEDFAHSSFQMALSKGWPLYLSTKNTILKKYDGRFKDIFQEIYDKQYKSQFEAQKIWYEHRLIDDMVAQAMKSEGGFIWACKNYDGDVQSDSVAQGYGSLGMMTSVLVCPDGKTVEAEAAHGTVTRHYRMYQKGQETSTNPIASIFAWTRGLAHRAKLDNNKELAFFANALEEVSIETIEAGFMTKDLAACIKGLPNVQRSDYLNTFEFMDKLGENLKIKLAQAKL
T cruzi growth-1: T. cruzi intracellular proliferation inhibitors, primary screen, cell-based, beta-gal Tulahuen parasites, NIH3T3 host, luminescence. AID 624255, 2012. inhibition, % at 8.34 µM. 77,000 tested, 5.9% active. T. cruzi beta-gal in NIH3T3, GalScreen luminescence, 90 h;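 active = mean inhibition above about 93%, with at least 55% of replicates each passing it, limit read from the data, passing the limit was not always enough; inconclusive = only one of those two conditions holds; inactive = neither condition holds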
T cruzi growth-2: T. cruzi intracellular proliferation inhibitors, confirmation, cell-based, NIH3T3 host, beta-gal parasite, luminescence, cherry-pick. shares compounds with T cruzi growth-1. T. cruzi beta-gal in NIH3T3, GalScreen luminescence, 90 h. inhibition, % at 8.35 µM. 5,600 tested, 72% active. AID 651739, 2012;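 active = mean replicate inhibition above about 95% and at least 55% of replicates individually reaching it, limit read from the data; inconclusive = only one of the two criteria is met; inactive = neither criterion is met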
T cruzi growth-3: inhibitors of intracellular T. cruzi replication, confirmation, NIH3T3 host cells, beta-gal parasites, cherry-pick, set 2. shares compounds with T cruzi growth-1. T. cruzi beta-gal in NIH3T3, GalScreen luminescence, 90 h. inhibition, % at 2.09 µM. 5,600 tested, 21% active. AID 651740, 2012;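 active = mean inhibition above about 95%, with at least 55% of replicates also reaching it, limit read from the data; inconclusive = meets just one of the two conditions; inactive = meets neither condition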;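 also: plate controls were neutral control median for no effect and positive control median for full effect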
3T3 cytotox: cytotoxicity in mouse NIH/3T3 fibroblasts, confirmation, cytotoxicity control for T. cruzi proliferation inhibitor project, cell-based, cherry-pick, single point; shares compounds with T cruzi growth-1; NIH/3T3 viability, CellTiter-Glo ATP luminescence, 90 h; cytotoxicity (signal decrease), % at 8.35 µM; 5,600 tested, 14% active;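 active = mean signal decrease across replicates above about 35% based on untreated-well scatter, with enough replicates individually passing, limit read from the data; inconclusive = no rule stated though some were filed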;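 also: 0% = median of neutral control wells and 100% = median of positive control wells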
3T3 cytotox 2: NIH/3T3 fibroblast cytotoxicity, confirmation, cytotoxicity control, cell-based, cherry-pick, single point, set 2; inhibition, % at 24.9 µM; 5,600 tested, 56% active; AID 651744, 2012; NIH/3T3 viability, CellTiter-Glo ATP luminescence, 90 h; shares compounds with T cruzi growth-1;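 active = mean loss of cell viability signal at or above a set limit, and enough replicates individually reaching it; inconclusive = meets only the mean limit or only the replicate share; inactive = meets neither condition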;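 also: 0% = median of neutral control wells and 100% = median of positive control wells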
An asterisk follows results filed as active; ! = not confirmed by another sample.

Results for CCCC#Cc1cnc2c(c1)C(=O)N([C@H](C)CO)C[C@H](C)[C@@H](CN(C)Cc1ccccc1F)O2 ?
KDM4C inh: 1.4; Pf Dd2 growth: -31.3; IDH1 R132H inh: -4.3; T cruzi growth-1: 85.5

How did CC(C)NC(=O)N(C)C[C@@H]1Oc2cc(-c3ccncc3)ccc2S(=O)(=O)N([C@H](C)CO)C[C@@H]1C do in these assays?
KDM4C inh: 13.4; Pf Dd2 growth: -11.1; IDH1 R132H inh: 2.9; T cruzi growth-1: inconclusive; T cruzi growth-2: 57.1; T cruzi growth-3: 20.4; 3T3 cytotox: 2.5; 3T3 cytotox 2: 10.3

Results for COc1ccc(S(=O)(=O)N2C[C@H](O)COC[C@@H]3O[C@@H](CC(=O)NCc4ccc(Cl)c(Cl)c4)CC[C@H]32)cc1 ?
KDM4C inh: -0.6; Pf Dd2 growth: -12.4; T cruzi growth-1: 109.1*; T cruzi growth-2: 100.9*; T cruzi growth-3: -36.1; 3T3 cytotox: -1.7; 3T3 cytotox 2: 61.6*

Results for COc1ccc(NC(=O)Nc2cccc3c2O[C@@H](CN(C)Cc2ccc(Cl)c(Cl)c2)[C@H](C)CN([C@@H](C)CO)C3=O)cc1 ?
KDM4C inh: 2.0; Pf Dd2 growth: -35.7; IDH1 R132H inh: 1.6; T cruzi growth-1: 116.4*; T cruzi growth-2: 99.2*; T cruzi growth-3: 102.0*; 3T3 cytotox: 14.5; 3T3 cytotox 2: 53.0*

How did Cc1ccc(N(CC(=O)Nc2ccc(Br)cc2F)S(C)(=O)=O)cc1C do in these assays?
IDH1 R132H inh: 0.2

How did CN(C)C(=O)[C@@H]1[C@@H](CO)[C@@H]2Cn3c(ccc(-c4ccccc4)c3=O)[C@H]1N2CC1CCCC1 do in these assays?
KDM4C inh: -0.3; Pf Dd2 growth: 5.4; T cruzi growth-1: 86.8

What do the screens show for `COc1cc(Cl)c(C)cc1NC(=O)C1CCC(=O)N1S(=O)(=O)c1ccc(C)cc1` (stereo unspecified)?
IDH1 R132H inh: 0.0

Results for C[C@H]1CN([C@@H](C)CO)S(=O)(=O)c2ccc(C#Cc3ccc(F)cc3)cc2O[C@H]1CN(C)C(=O)NC1CCCCC1 ?
KDM4C inh: 0.8; Pf Dd2 growth: -36.6; T cruzi growth-1: 71.1

How did C[C@H](CO)N1C[C@H](C)[C@H](CN(C)C(=O)Nc2ccc(F)cc2)OCCCC[C@H](C)Oc2ccc(NS(=O)(=O)c3cccs3)cc2C1=O do in these assays?
KDM4C inh: 0.6; Pf Dd2 growth: -43.0; IDH1 R132H inh: 0.0; T cruzi growth-1: 59.3

What do the screens show for `Cc1ccc(-c2cnc3c(c2)C(=O)N([C@H](C)CO)C[C@H](C)[C@@H](CN(C)Cc2ccccc2F)O3)cc1`?
KDM4C inh: -2.2; Pf Dd2 growth: -22.2; IDH1 R132H inh: -1.2; T cruzi growth-1: 108.9*!; T cruzi growth-2: 107.7*; T cruzi growth-3: 60.3; 3T3 cytotox: 5.4; 3T3 cytotox 2: 69.0*

What do the screens show for `COc1ccccc1-c1ccc([C@H]2[C@H](C#N)N(C(=O)C3CCC3)[C@H]2CO)cc1`?
KDM4C inh: -0.3; Pf Dd2 growth: -28.1; T cruzi growth-1: 14.9

How did CCc1ccc(C(Nc2cc(C)ccn2)c2ccc3cccnc3c2O)cc1 (stereo unspecified) do in these assays?
IDH1 R132H inh: 0.1

How did C[C@H](CO)N1C[C@H](C)[C@@H](CN(C)Cc2ccc(Oc3ccccc3)cc2)Oc2c(NC(=O)C3CCCCC3)cccc2C1=O do in these assays?
KDM4C inh: -3.0; Pf Dd2 growth: -35.2; T cruzi growth-1: inconclusive; T cruzi growth-2: 104.0*; T cruzi growth-3: 88.7; 3T3 cytotox: -28.5; 3T3 cytotox 2: 104.4*

How did CCN(C[C@H]1N[C@H](CO)[C@H]1c1ccc(C2=CCCC2)cc1)C(=O)c1ccncc1 do in these assays?
KDM4C inh: -0.9; Pf Dd2 growth: -62.4; T cruzi growth-1: 104.2*; T cruzi growth-2: -13.2; T cruzi growth-3: -3.9; 3T3 cytotox: -14.2; 3T3 cytotox 2: 20.1

How did CN(CC(=O)Nc1cccc(Cl)c1)S(=O)(=O)c1ccccc1 do in these assays?
IDH1 R132H inh: 0.6

What do the screens show for `C[C@@H]1CCCCO[C@@H](CN(C)C(=O)c2ccccc2)[C@@H](C)CN([C@H](C)CO)C(=O)c2cc(NC(=O)Nc3ccc(C(F)(F)F)cc3)ccc2O1`?
KDM4C inh: -0.5; Pf Dd2 growth: 2.0; IDH1 R132H inh: -1.3; T cruzi growth-1: 117.2

Results for CCOC(=O)C1CCCCN1Cc1cccc([N+](=O)[O-])c1 (stereo unspecified) ?
IDH1 R132H inh: -0.8

What do the screens show for `CCc1cnc(N2[C@H](C#N)[C@@H](c3ccc(-c4cccc(F)c4)cc3)[C@@H]2CO)s1`?
KDM4C inh: -1.7; Pf Dd2 growth: -21.6; T cruzi growth-1: inconclusive; T cruzi growth-2: 104.4*; T cruzi growth-3: 52.0; 3T3 cytotox: -3.9; 3T3 cytotox 2: 100.0*

What do the screens show for `CC(=O)OCC(=O)[C@@]1(O)CCC2C3CC[C@@H]4C[C@H](OC(C)=O)CC[C@]4(C)C3C(=O)C[C@@]21C` (stereo partly specified)?
IDH1 R132H inh: 0.1

What do the screens show for `Cc1ccc(N(C(C)C(=O)Nc2cccc([N+](=O)[O-])c2)S(C)(=O)=O)cc1C` (stereo unspecified)?
IDH1 R132H inh: -0.3

Results for N#Cc1cccc(-c2ccc3c(c2)[C@H]2[C@H](CCN2S(=O)(=O)c2ccccc2F)[C@H](CO)N3)c1 ?
KDM4C inh: 0.2; Pf Dd2 growth: 15.1; T cruzi growth-1: 109.8*; T cruzi growth-2: 93.5; T cruzi growth-3: 82.1; 3T3 cytotox: 47.1*; 3T3 cytotox 2: 74.0*

Results for C[C@H]1CN([C@@H](C)CO)C(=O)c2cccc(NC(=O)c3ccncc3)c2O[C@H]1CN(C)C(=O)Nc1cccc2ccccc12 ?
KDM4C inh: 0.5; Pf Dd2 growth: -6.4; IDH1 R132H inh: 3.0; T cruzi growth-1: 96.1*; T cruzi growth-2: inconclusive; T cruzi growth-3: 76.3; 3T3 cytotox: -9.8; 3T3 cytotox 2: 1.4
